Test results reported in article PMC8123931 (Nature chemical biology, 2020).
Read-outs that look alike come from different tables or passages of the source.

How the values were obtained:
EGFR L858R/T790M/C797S [1] = target: T1, EGFR L858R/T790M/C797S (Homo sapiens, UniProt P00533, C797S/L858R/T790M); experiment: MaMTH-DS assay and screen, EGFR L858R/T790M/C797S bait with Shc1 prey; assay type: cell-based
EGFR ex19del/T790M/C797S = EGFR ex19del/T790M/C797S (Homo sapiens, UniProt P00533, C797S/DEL746-750/T790M); experiment: In vitro kinase assay, recombinant kinase domain; assay type: biochemical
EGFR L858R/T790M/C797S [2] = target: T1, EGFR L858R/T790M/C797S; experiment: MaMTH-DS assay, EGFR L858R/T790M/C797S bait with CrkII and Hsp90; assay type: cell-based
EGFR L858R/T790M/C797S [3] = target: T1, EGFR L858R/T790M/C797S; experiment: In vitro kinase assay, recombinant kinase domain; assay type: biochemical
[4] = target: purified pig brain tubulin (Sus scrofa, UniProt P02550+P02554); experiment: In vitro microtubule dynamics assay with mCherry-EB3; assay type: biochemical
purified pig brain tubulin, sequence (P02550 whole entry): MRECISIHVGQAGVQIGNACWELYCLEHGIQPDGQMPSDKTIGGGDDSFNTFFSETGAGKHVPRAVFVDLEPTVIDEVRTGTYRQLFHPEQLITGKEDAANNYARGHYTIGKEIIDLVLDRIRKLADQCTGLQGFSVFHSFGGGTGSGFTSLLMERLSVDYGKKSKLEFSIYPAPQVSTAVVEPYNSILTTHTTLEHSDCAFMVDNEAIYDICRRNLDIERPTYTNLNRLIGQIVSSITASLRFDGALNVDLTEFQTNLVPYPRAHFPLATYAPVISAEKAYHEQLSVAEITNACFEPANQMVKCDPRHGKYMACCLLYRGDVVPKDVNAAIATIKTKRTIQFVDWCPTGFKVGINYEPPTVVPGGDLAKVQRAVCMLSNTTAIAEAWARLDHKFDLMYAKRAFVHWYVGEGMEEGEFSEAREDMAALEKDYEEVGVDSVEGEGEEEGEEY
purified pig brain tubulin, sequence (P02554 whole entry): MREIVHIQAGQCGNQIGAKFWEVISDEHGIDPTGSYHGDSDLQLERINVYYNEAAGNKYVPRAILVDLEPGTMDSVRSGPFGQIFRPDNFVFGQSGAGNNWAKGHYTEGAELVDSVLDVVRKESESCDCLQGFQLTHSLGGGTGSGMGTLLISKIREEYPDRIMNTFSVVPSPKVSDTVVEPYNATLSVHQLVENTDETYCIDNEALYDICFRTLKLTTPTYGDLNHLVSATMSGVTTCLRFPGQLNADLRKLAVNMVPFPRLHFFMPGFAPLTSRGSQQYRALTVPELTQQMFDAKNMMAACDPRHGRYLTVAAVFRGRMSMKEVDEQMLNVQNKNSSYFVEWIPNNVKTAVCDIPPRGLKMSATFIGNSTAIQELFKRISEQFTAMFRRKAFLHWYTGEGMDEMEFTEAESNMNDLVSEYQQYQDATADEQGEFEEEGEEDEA

[5] = system: RTK bait (MET, FGFR4, AXL, ALK, EGFR); conditions: ALK bait
ALK = ALK (Homo sapiens, UniProt Q9UM73); conditions: dose response
ALK, sequence (Q9UM73 19-1620): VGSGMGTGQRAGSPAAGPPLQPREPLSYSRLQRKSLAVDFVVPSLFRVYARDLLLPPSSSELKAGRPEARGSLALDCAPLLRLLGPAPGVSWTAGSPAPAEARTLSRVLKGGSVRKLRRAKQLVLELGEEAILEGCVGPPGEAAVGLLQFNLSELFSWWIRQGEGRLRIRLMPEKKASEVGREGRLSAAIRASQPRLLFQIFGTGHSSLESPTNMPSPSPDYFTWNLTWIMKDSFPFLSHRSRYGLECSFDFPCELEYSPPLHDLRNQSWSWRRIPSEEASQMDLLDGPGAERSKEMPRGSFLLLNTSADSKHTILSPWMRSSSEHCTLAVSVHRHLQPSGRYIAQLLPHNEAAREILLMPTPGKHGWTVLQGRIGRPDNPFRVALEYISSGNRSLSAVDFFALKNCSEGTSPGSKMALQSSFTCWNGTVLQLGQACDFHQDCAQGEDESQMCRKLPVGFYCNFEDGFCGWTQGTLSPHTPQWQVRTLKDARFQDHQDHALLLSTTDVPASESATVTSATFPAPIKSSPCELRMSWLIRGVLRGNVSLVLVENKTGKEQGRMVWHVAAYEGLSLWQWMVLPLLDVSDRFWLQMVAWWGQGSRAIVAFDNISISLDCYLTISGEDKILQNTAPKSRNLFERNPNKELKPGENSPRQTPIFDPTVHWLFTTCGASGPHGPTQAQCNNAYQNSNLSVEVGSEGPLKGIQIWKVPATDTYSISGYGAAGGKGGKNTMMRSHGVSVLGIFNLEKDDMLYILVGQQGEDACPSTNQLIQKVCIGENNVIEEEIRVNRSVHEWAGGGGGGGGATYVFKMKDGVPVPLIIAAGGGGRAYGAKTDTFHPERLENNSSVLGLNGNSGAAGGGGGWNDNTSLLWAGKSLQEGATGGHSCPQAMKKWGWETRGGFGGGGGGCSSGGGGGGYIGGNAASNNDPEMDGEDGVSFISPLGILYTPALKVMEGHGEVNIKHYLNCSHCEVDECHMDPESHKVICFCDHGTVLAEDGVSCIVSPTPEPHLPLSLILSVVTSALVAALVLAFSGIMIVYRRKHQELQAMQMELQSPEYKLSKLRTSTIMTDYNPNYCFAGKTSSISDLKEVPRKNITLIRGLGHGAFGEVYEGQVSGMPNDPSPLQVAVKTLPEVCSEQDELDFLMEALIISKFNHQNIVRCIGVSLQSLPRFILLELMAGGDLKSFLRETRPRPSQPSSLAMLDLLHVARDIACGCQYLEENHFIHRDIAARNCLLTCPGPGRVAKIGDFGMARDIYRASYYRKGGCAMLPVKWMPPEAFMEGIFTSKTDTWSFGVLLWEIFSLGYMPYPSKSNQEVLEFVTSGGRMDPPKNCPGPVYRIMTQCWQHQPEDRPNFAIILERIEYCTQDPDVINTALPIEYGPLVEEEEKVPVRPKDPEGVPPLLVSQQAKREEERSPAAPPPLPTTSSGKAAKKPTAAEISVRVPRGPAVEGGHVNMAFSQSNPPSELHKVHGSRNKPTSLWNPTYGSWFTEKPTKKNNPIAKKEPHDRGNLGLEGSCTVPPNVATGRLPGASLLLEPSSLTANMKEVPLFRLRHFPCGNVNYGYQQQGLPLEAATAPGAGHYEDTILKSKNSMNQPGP

MaMTH stable bait cells = experiment: Reporter cell viability; assay type: cell-based; conditions: ALK bait cells
Method in brief: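 MaMTH stable bait cells seeded at 10,000 cells/well in 96-well plates. Next day treated across a dose range of test compound, with 0.5 μg/mL tetracycline to induce bait expression. Viability measured by CellTiter-Glo luminescence after 72 h of drug exposure.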

Row | Compound | interaction of Shc1 with EGFR L858R/T790M/C797S (in words) (EGFR L858R/T790M/C797S [1]) | interaction of Shc1 with EGFR L858R/T790M/C797S (in words) (EGFR L858R/T790M/C797S [1]; listed as ChemBridge compound 5213777) | inhibition of kinase activity of EGFR triple-mutant protein (EGFR ex19del/T790M/C797S) | interaction of CrkII with EGFR L858R/T790M/C797S (EGFR L858R/T790M/C797S [2]) | interaction of Hsp90 with EGFR L858R/T790M/C797S (EGFR L858R/T790M/C797S [2]) | inhibition of kinase activity of EGFR triple-mutant protein (EGFR L858R/T790M/C797S [3]) | microtubule dynamics (growth rate, time, catastrophe frequency) [4] | bait expression level [5] | ALK activity (interaction with Shc1) (ALK) | reporter cell viability (MaMTH stable bait cells)
1 | CCN(CC)c1ccc2cc(-c3nc4ccccc4o3)c(=O)oc2c1 [EMI1, 3-(1,3-benzoxazol-2-yl)-7-(diethylamino)-2H-chromen-2-one] | potently reducing the interaction of EGFR triple mutant with Shc1 | robust, dose-dependent inhibition | no inhibition of the kinase activity | inhibited interaction of both proteins with EGFR at a level similar to that observed with Shc1 | inhibited interaction of both proteins with EGFR at a level similar to that observed with Shc1 | no inhibition of the kinase activity | reduced microtubule growth rate and time, while increasing catastrophe frequency | – | – | –
2 | COc1cc(N2CCC(N3CCN(C)CC3)CC2)ccc1Nc1ncc(Cl)c(Nc2ccccc2P(C)(C)=O)n1 [brigatinib] | – | – | – | – | – | – | – | not altered by compound | strongly reduced, in a dose-dependent manner | cell viability was unaffected
